Experimental data published in ChEMBL document CHEMBL3588805, “Characterization and Biological Activities of Ocellatin Peptides from the Skin Secretion of the Frog Leptodactylus pustulatus” (J Nat Prod, 2015).
≈ marks a conversion by molar mass, not a printed value. Calls of active or inactive are those of the source. No cut-off for these calls is given here. Where a SMILES comes first, the peptide text is derived from it.

What was measured:
[1] = test system: Staphylococcus aureus; test: Antibacterial activity against Staphylococcus aureus […] assessed as inhibition of visible bacterial growth incubated at 37 degC for 24 hrs by CLSI protocol based method; type: functional
Outline: (§1)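 Broth microdilution per CLSI 2012. Strains grown at 37 °C in Mueller-Hinton broth to log phase (1 × 10^8 CFU/mL). Peptide 2-fold serial dilutions, 6.25–800 μg/mL, in Mueller-Hinton broth; final inoculum 5 × 10^5 CFU/mL per well. Aerobic incubation 24 h at 37 °C. MIC is the lowest concentration with no visible growth (A600 < 0.05). Meropenem control for Gram-negatives, oxacillin for S. aureus. Triplicate, two independent experiments.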

[2] = test system: Salmonella enterica; test: Antibacterial activity against Salmonella choleraesuis ATCC 14028 assessed as inhibition of visible bacterial growth incubated at 37 degC for 24 hrs by CLSI protocol based method; type: functional; conditions: ATCC 14028, 24 h
Outline: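 Strain grown at 37 °C in Mueller-Hinton broth to log phase (1 × 10^8 CFU/mL). Broth microdilution per CLSI (2012) with 2-fold peptide dilutions in Mueller-Hinton broth, 6.25–800 μg/mL, final inoculum 5 × 10^5 CFU/mL. Incubated 24 h, 37 °C, aerobic. MIC is the lowest concentration giving absorbance below 0.05 at 600 nm. Meropenem control. Triplicate, two independent experiments.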

[3] = test system: Escherichia coli; test: Antibacterial activity against Escherichia coli ATCC 25922 assessed as inhibition of visible bacterial growth incubated at 37 degC for 24 hrs by CLSI protocol based method; type: functional; conditions: ATCC 25922, 24 h; outline: as §1
[4] = Toxicity in human RBC assessed as induction of hemolysis at 800 ug/mL incubated for 1 hr at 37 degC; type: cell-based, Erythrocyte; conditions: human red blood cells (RBC), read-out: Activity
Outline: (§2)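 Human RBCs collected in EDTA (1.8 mg/mL), washed three times, resuspended in 0.85% saline, mixed with an equal volume of peptide solution (100–800 μg/mL). 1 h at 37 °C, centrifuged at 10000g for 1 min, supernatant absorbance read at 550 nm. Saline and 0.1% (v/v) Triton X as 0 and 100% controls. % hemolysis = (A peptide − A saline)/(A Triton − A saline) × 100.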

[5] = test system: Klebsiella pneumoniae; test: Antibacterial activity against Klebsiella pneumoniae ATCC 700603 assessed as inhibition of visible bacterial growth incubated at 37 degC for 24 hrs by CLSI protocol based method; type: functional; conditions: ATCC 700603, 24 h; outline: as §1
[6] = Cytotoxicity against mouse NIH/3T3 cells at antibacterial MIC (Escherichia coli ATCC 25922) assessed as reduction in cell index incubated for 60 hrs; type: cell-based; conditions: nih3t3, 60 h
[7] = Toxicity in human RBC assessed as induction of hemolysis at antibacterial MIC (Escherichia coli ATCC 25922) incubated for 1 hr at 37 degC; type: cell-based, Erythrocyte; conditions: human red blood cells (RBC), read-out: Activity; outline: as §2
[8] = test system: Escherichia coli; test: Induction of cell envelope morphological changes in Escherichia coli ATCC 25922 at 190 uM incubated for 24 hrs by atomic force microscopy; type: functional, organism-based
[9] = test system: Escherichia coli; test: Induction of morphological changes in Escherichia coli ATCC 25922 assessed as cell structural perturbation at 190 uM incubated for 24 hrs by atomic force microscopy; type: functional, organism-based
[10] = test system: Escherichia coli; test: Induction of morphological changes in Escherichia coli ATCC 25922 assessed as cell cytoplasmic content release at 190 uM incubated for 24 hrs by atomic force microscopy; type: functional, organism-based
[11] = test system: Escherichia coli; test: Induction of morphological changes in Escherichia coli ATCC 25922 assessed as reduction in number of pili at 190 uM incubated for 24 hrs by atomic force microscopy; type: functional, organism-based
[12] = test system: Escherichia coli; test: Induction of morphological changes in Escherichia coli ATCC 25922 assessed as cell shape changes release at 190 uM incubated for 24 hrs by atomic force microscopy; type: functional, organism-based

Row | Compound | MIC [1] | MIC [2] | MIC [3] | hemolysis at 1 h, 800 ug/mL [4] | MIC [5] | Activity [6] | hemolysis at 1 h [7] | Activity [8] | Activity [9] | Activity [10] | Activity [11] | Activity [12]
1 | CC[C@H](C)[C@H](NC(=O)[C@H](CCCCN)NC(=O)CNC(=O)[C@@H](NC(=O)[C@H](C)NC(=O)[C@H](Cc1cnc[nH]1)NC(=O)[C@H](C)NC(=O)[C@@H](NC(=O)[C@H](CC(C)C)NC(=O)[C@H](CCC(N)=O)NC(=O)[C@H](CCCCN)NC(=O)CNC(=O)[C@H](C)NC(=O)[C@H](CC(=O)O)NC(=O)[C@H](CCCCN)NC(=O)[C@@H](NC(=O)[C@@H](NC(=O)[C@H](CC(=O)O)NC(=O)[C@H](Cc1ccccc1)NC(=O)[C@@H](NC(=O)CN)C(C)C)[C@@H](C)CC)[C@@H](C)CC)C(C)C)[C@@H](C)O)C(=O)N[C@@H](C)C(=O)N[C@@H](CCC(=O)O)C(=O)N[C@@H](CCCCN)C(=O)N[C@H](C(N)=O)C(C)C (H-GVFDIIKDAGKQLVAHATGKIAEKV-NH2) | > 310 µM | > 310 µM | > 310 µM | 0% | > 310 µM | Non-toxic | 0% |  |  |  |  | 
2 | CC[C@H](C)[C@H](NC(=O)[C@H](CCCCN)NC(=O)CNC(=O)[C@H](CCSC)NC(=O)[C@H](C)NC(=O)[C@H](Cc1cnc[nH]1)NC(=O)[C@H](C)NC(=O)[C@@H](NC(=O)[C@H](CC(C)C)NC(=O)[C@H](CCC(N)=O)NC(=O)[C@H](CCCCN)NC(=O)CNC(=O)[C@H](C)NC(=O)[C@H](CC(=O)O)NC(=O)[C@H](CCCCN)NC(=O)[C@@H](NC(=O)[C@@H](NC(=O)[C@H](CC(=O)O)NC(=O)[C@H](Cc1ccccc1)NC(=O)[C@@H](NC(=O)CN)C(C)C)[C@@H](C)CC)[C@@H](C)CC)C(C)C)C(=O)N[C@@H](C)C(=O)N[C@@H](CCC(=O)O)C(=O)N[C@@H](CCCCN)C(=O)N[C@H](C(N)=O)C(C)C (H-GVFDIIKDAGKQLVAHAMGKIAEKV-NH2) | > 300 µM | > 300 µM | 300 µM (≈ 791 µg/mL) | 1.98% | > 300 µM | Non-toxic | 1.98% |  |  |  |  | 
3 | CC[C@H](C)[C@H](NC(=O)[C@H](CCCCN)NC(=O)CNC(=O)[C@H](CCSC)NC(=O)[C@H](C)NC(=O)[C@H](Cc1cnc[nH]1)NC(=O)[C@H](C)NC(=O)[C@@H](NC(=O)[C@H](CC(C)C)NC(=O)[C@H](CCC(N)=O)NC(=O)[C@H](CCCCN)NC(=O)CNC(=O)[C@H](C)NC(=O)CNC(=O)[C@H](CCCCN)NC(=O)[C@@H](NC(=O)[C@@H](NC(=O)[C@H](CC(=O)O)NC(=O)[C@H](Cc1ccccc1)NC(=O)[C@@H](NC(=O)CN)C(C)C)[C@@H](C)CC)[C@@H](C)CC)[C@@H](C)CC)C(=O)N[C@@H](C)C(=O)N[C@@H](CCC(=O)O)C(=O)N[C@@H](CCCCN)C(=O)N[C@H](C(=O)NCC(=O)N[C@@H](CC(C)C)C(=O)N[C@@H](CC(N)=O)C(=O)N[C@@H](CCCCN)C(=O)N[C@@H](CC(=O)O)C(=O)NCC(=O)N[C@@H](CC(N)=O)C(=O)O)C(C)C (H-GVFDIIKGAGKQLIAHAMGKIAEKVGLNKDGN-OH) | 240 µM (≈ 791 µg/mL) | 240 µM (≈ 791 µg/mL) | 60 µM (≈ 198 µg/mL) | 13.7% | > 240 µM | Non-toxic | 0.06% | Active | Active | Active | Active | Active
4 | CC[C@H](C)[C@H](NC(=O)[C@H](CC(C)C)NC(=O)[C@H](CCC(N)=O)NC(=O)[C@H](CCCCN)NC(=O)CNC(=O)[C@H](C)NC(=O)CNC(=O)[C@H](CCCCN)NC(=O)[C@@H](NC(=O)[C@@H](NC(=O)[C@H](CC(=O)O)NC(=O)[C@H](Cc1ccccc1)NC(=O)[C@@H](NC(=O)CN)C(C)C)[C@@H](C)CC)[C@@H](C)CC)C(=O)N[C@@H](C)C(=O)N[C@@H](Cc1cnc[nH]1)C(=O)N[C@@H](C)C(=O)N[C@@H](CCSC)C(=O)N[C@@H](CCC(=O)O)C(=O)N[C@@H](CCCCN)C(=O)N[C@H](C(=O)N[C@@H](C)C(=O)N[C@@H](CCC(=O)O)C(=O)N[C@@H](CCCCN)C(=O)N[C@H](C(=O)NCC(=O)N[C@@H](CC(C)C)C(=O)N[C@@H](CC(N)=O)C(=O)N[C@@H](CCCCN)C(=O)N[C@@H](CC(=O)O)C(=O)NCC(=O)N[C@@H](CC(N)=O)C(=O)O)C(C)C)[C@@H](C)CC (H-GVFDIIKGAGKQLIAHAMEKIAEKVGLNKDGN-OH) | > 240 µM | > 240 µM | 120 µM (≈ 404 µg/mL) | 0.69% | > 240 µM | Non-toxic | 0% |  |  |  |  | 
